Source: ChEMBL document CHEMBL5247577, “Improved Selective Class I HDAC and Novel Selective HDAC3 Inhibitors: Beyond Hydroxamic Acids and Benzamides” (ACS Med Chem Lett, 2019)
Blank lines part the entries; values can stand above or below the compound they belong to.

Legend:
Histone deacetylase = experiment: Inhibition of HDAC in human HeLa cells using FLUOR DE LYS-SIRT1 as fluorogenic substrate incubated for 4 hrs by spectrophotometer based analysis; assay type: cell-based
Histone deacetylase 1 = Histone deacetylase 1 (Homo sapiens, UniProt Q13547); experiment: Inhibition of human recombinant his tagged HDAC1 expressed in baculovirus expression system using FLUOR DE LYS-SIRT1 as fluorogenic substrate preincubated for 10 mins followed by substrate addition and measured after 1 hr by spectrophotometer based analysis
Chain of Histone deacetylase 1 (Q13547 whole entry): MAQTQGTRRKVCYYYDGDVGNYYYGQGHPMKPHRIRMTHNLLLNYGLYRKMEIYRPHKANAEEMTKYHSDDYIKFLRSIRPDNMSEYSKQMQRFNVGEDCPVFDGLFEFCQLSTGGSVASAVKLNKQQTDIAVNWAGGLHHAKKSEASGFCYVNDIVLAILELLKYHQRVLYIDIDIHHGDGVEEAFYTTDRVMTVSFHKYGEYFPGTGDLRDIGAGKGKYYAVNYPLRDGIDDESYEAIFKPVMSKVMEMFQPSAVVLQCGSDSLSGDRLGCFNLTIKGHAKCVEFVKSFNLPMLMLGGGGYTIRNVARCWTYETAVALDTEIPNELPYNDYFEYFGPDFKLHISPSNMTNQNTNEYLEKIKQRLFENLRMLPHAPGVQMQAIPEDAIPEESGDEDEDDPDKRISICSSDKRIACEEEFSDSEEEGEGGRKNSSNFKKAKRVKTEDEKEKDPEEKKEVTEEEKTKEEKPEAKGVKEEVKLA

[1] = target: Voltage-gated inwardly rectifying potassium channel KCNH2 (Homo sapiens, UniProt Q12809); experiment: Inhibition of hERG potassium channel incubated for 4 hrs by fluorescence polarization assay; assay type: toxicity
Chain of Voltage-gated inwardly rectifying potassium channel KCNH2 (Q12809 whole entry): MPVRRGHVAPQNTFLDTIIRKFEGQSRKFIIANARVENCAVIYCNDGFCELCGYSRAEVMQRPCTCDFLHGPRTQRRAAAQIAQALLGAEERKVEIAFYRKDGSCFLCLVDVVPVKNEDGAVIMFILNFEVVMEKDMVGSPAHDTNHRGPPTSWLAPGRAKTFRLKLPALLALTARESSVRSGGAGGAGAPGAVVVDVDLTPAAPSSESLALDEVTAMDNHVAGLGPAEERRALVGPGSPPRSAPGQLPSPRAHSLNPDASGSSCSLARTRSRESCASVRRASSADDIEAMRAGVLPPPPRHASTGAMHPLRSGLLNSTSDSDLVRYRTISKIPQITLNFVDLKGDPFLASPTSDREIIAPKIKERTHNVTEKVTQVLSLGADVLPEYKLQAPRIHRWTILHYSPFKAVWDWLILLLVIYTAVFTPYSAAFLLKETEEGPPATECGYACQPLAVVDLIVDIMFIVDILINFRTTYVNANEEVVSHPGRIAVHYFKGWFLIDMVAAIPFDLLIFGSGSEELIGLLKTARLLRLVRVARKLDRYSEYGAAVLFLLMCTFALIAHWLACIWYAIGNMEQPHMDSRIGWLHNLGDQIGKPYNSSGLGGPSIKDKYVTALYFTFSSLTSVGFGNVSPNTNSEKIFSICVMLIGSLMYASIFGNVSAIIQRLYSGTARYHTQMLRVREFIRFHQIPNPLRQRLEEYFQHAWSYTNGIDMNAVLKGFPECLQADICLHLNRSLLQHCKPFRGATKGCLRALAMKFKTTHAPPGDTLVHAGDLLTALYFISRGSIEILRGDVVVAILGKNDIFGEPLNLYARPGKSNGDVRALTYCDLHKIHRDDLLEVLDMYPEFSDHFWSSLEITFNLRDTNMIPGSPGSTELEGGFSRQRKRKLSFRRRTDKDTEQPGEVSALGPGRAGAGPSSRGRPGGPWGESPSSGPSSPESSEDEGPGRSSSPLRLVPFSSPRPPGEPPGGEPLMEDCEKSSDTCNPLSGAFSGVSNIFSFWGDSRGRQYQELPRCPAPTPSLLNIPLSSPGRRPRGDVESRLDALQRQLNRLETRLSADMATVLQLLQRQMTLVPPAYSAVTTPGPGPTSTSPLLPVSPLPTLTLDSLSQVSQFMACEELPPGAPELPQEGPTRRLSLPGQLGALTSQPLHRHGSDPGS

Histone deacetylase 2 = Histone deacetylase 2 (Homo sapiens, UniProt Q92769); experiment: Inhibition of human HDAC2
Chain of Histone deacetylase 2 (Q92769 whole entry): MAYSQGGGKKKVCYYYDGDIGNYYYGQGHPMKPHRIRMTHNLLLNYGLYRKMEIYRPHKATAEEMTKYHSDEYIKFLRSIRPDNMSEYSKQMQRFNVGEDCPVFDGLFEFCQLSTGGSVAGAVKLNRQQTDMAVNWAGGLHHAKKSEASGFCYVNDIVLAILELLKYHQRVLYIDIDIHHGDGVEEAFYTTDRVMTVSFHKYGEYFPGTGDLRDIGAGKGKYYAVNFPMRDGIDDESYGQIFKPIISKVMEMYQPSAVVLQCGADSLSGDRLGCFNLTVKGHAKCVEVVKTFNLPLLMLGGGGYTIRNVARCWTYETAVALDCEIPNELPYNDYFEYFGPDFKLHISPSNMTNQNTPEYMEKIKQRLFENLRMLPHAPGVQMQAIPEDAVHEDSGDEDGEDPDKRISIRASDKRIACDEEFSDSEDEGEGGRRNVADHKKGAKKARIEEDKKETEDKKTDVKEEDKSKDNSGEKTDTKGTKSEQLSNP

Histone deacetylase 3 = Histone deacetylase 3 (Homo sapiens, UniProt O15379); experiment: Inhibition of human HDAC3 expressed in baculovirus infected insect cells using FLUOR DE LYS-SIRT1 as fluorogenic substrate preincubated for 10 mins followed by substrate addition and measured after 1 hr by spectrophotometer based analysis
Chain of Histone deacetylase 3 (O15379 whole entry): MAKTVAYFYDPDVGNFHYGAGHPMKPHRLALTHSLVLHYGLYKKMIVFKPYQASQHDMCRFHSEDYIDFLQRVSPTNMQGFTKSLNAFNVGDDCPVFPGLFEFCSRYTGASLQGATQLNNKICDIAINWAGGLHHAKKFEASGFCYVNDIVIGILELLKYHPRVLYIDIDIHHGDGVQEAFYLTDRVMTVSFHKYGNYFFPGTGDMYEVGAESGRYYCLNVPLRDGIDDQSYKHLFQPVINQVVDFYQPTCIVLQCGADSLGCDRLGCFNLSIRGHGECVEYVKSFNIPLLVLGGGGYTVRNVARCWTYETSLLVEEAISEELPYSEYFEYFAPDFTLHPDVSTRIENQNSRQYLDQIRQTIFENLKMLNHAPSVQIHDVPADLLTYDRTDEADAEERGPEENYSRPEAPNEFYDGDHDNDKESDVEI

[2] = AUC in NMRI mouse plasma at 5 to 20 mg/kg, po by LC/MS/MS analysis; assay type: ADME, organism-based; design: route po; details: NMRI, plasma, dose 5-20 mg/kg, read-out: AUC
Summary of the method: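 Compound given orally as its tartrate salt at 20 mg/kg in mouse, 10 mg/kg in rat and 5 mg/kg in minipig.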

[3] = Metabolic stability in mouse plasma assessed as half life; assay type: ADME, cell-free
[4] = Metabolic stability in human plasma assessed as half life; assay type: ADME, cell-free
[5] = Metabolic stability in mouse hepatocyte assessed as half life; assay type: ADME, cell-based; details: hepatocytes
[6] = Metabolic stability in human hepatocyte assessed as half life; assay type: ADME, cell-based; details: hepatocytes

- EC50 (Histone deacetylase): 610 nM
- IC50 (Histone deacetylase 1): 30.5 nM
Structure (SMILES): CCC(=O)CCCCC[C@H](NC(=O)C(=O)N1CCOCC1)c1ncc(-c2cc3ccccc3nc2OC)o1
- IC50 [1]: > 30000 nM

- EC50 (Histone deacetylase): 138 nM
- IC50 (Histone deacetylase 1): 3 nM
Structure (SMILES): CCC(=O)CCCCC[C@H](NC(=O)Cn1ccnn1)c1ncc(-c2cc3ccccc3nc2OC)o1
- IC50 [1]: > 30000 nM

- IC50 (Histone deacetylase 1): 325 nM
Structure (SMILES): CNC(=O)CCCCC[C@H](NC(=O)c1cncs1)c1ncc(-c2ccc3ccccc3c2)[nH]1

- EC50 (Histone deacetylase): 15 nM
- IC50 (Histone deacetylase 1): 3.5 nM
- IC50 (Histone deacetylase 2): < 3.5 nM
- IC50 (Histone deacetylase 3): < 3.5 nM
Structure (SMILES): CCC(=O)CCCCC[C@H](NC(=O)C(C)(C)N(C)C)c1ncc(-c2cc3ccccc3nc2OC)o1

- IC50 (Histone deacetylase 1): 1370 nM
Structure (SMILES): CNC(=O)CCCCC[C@H](NC(=O)CCc1c[nH]c2ccccc12)c1ncc(-c2ccc(CN(C)C)cc2)[nH]1

- EC50 (Histone deacetylase): 44 nM
- IC50 (Histone deacetylase 1): 3.2 nM
Structure (SMILES): CCC(=O)CCCCC[C@H](NC(=O)Cc1c(C)[nH]c2ccc(OC)cc12)c1ncc(-c2ccc3ccccc3c2)[nH]1

- half-life [3]: > 4 h
- half-life [4]: > 4 h
- half-life [5]: > 4 h
- half-life [6]: > 4 h
Structure (SMILES): CNC(=O)CCCCC[C@H](NC(=O)Cn1ccc2cc(C#N)ccc21)c1ncc(-c2ccc(CN(C)C)cc2)[nH]1

- EC50 (Histone deacetylase): 873 nM
- IC50 (Histone deacetylase 1): 12.2 nM
Structure (SMILES): CCC(=O)CCCCC[C@H](NC(=O)C1CN(C)C1)c1ncc(-c2ccc3ccccc3c2)o1

- IC50 (Histone deacetylase 1): 860 nM
Structure (SMILES): CNC(=O)CCCCC[C@H](NC(=O)CCc1c[nH]c2ccccc12)c1ncc(-c2ccc(-n3cccn3)cc2)[nH]1

More lines, now with the values behind:

Structure (SMILES): CCC(=O)CCCCC[C@H](NC(=O)C1(F)CN(C)C1)c1ncc(-c2cc3ccccc3nc2OC)o1
- EC50 (Histone deacetylase): 430 nM
- IC50 (Histone deacetylase 1): 17 nM
- IC50 [1]: 13600 nM

Structure (SMILES): CCC(=O)CCCCC[C@H](NC(=O)C1CN(C)C1)c1ncc(-c2cc3ccccc3[nH]c2=O)o1
- EC50 (Histone deacetylase): 94 nM
- IC50 (Histone deacetylase 1): 2.1 nM
- IC50 [1]: > 30000 nM

Structure (SMILES): CCC(=O)CCCCC[C@H](NC(=O)C12CCN(CC1)CC2)c1ncc(-c2cc3ccccc3nc2OC)o1
- EC50 (Histone deacetylase): 43 nM
- IC50 (Histone deacetylase 1): 1.6 nM
- IC50 (Histone deacetylase 2): < 3.5 nM
- IC50 (Histone deacetylase 3): < 3.5 nM
- IC50 [1]: 190 nM

Structure (SMILES): CCC(=O)CCCCC[C@H](NC(=O)Cc1c(C)[nH]c2ccc(OC)cc12)c1ncc(-c2ccc3ccccc3c2)o1
- EC50 (Histone deacetylase): 412 nM
- IC50 (Histone deacetylase 1): 19.6 nM

Structure (SMILES): CCC(=O)CCCCC[C@H](NC(=O)C1CN(C)C1)c1ncc(-c2cc3ccccc3nc2OC)[nH]1
- IC50 [1]: 3000 nM
- AUC [2]: 0.9 µM·h

Structure (SMILES): CCC(=O)CCCCC[C@H](NC(=O)C1CN(C)C1)c1ncc(-c2ccc3ccccc3c2)[nH]1
- EC50 (Histone deacetylase): 125 nM
- IC50 (Histone deacetylase 1): 1.5 nM

Structure (SMILES): CNC(=O)CCCCC[C@H](NC(=O)c1cncs1)c1ncc(-c2ccc(CN(C)C)cc2)[nH]1
- IC50 (Histone deacetylase 1): 6070 nM

Structure (SMILES): CCC(=O)CCCCC[C@H](NC(=O)C1CNC(=O)C1)c1ncc(-c2cc3ccccc3nc2OC)o1 (some centres not stated)
- EC50 (Histone deacetylase): 208 nM
- IC50 (Histone deacetylase 1): 3.2 nM
- IC50 [1]: > 30000 nM
